According to ChEMBL document CHEMBL1138743, “Discovery of novel heteroarylazoles that are metabotropic glutamate subtype 5 receptor antagonists with anxiolytic activity” (J Med Chem, 2004):
pIC50, pKi: −log10 of the molar value.

Assays:
[1] = Volume of distribution in rat; format: ADME, organism-based; details: in vivo
Outline: (§1)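 Sprague-Dawley rats given 2 mg/kg iv (n = 2/group) and 10 mg/kg po (n = 3/group). Clearance, volume of distribution, half-life and oral bioavailability derived from plasma concentration profiles.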

Rattus norvegicus [2] = test: In vivo receptor occupancy was determined in rats administered perorally after 2 hr; format: functional; details: po
Outline: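 Sprague-Dawley rats dosed orally (n = 5–7/group); tail-vein radioligand given at Tmax, 2 h post-dose. Animals killed 1 min later and brain-bound tracer quantified. Occupancy ED50 from dose–response.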

[3] = Maximum concentration in rat when administered at 10 mg/kg perorally; format: ADME, organism-based; parameters: dose 10 mg/kg, route oral; details: in vivo, po
Outline: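 Sprague-Dawley rats dosed 10 mg/kg po (n = 3/group); maximum plasma concentration recorded.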

[4] = Plasma level after 1 hr following 3 mg/kg dose administered intraperitoneally; format: ADME, organism-based; parameters: dose 3 mg/kg, route intraperitoneal; details: rat, ip, read-out: Plasma Level
Outline: (§2)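 Rats given 3 mg/kg ip; plasma and brain concentrations measured at 1 h after dosing.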

[5] = Plasma clearance in rat; format: ADME, organism-based; details: read-out: Clp; outline: as §1
[6] = molecular target: Metabotropic glutamate receptor 5 (Homo sapiens, UniProt P41594); test: Inhibitory concentration towards human glutamate receptor 5 in calcium flux assay; format: functional
Outline: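 Ltk cells stably expressing human recombinant mGlu5; glutamate as agonist. Cytosolic Ca2+ changes read by fura-2 fluorescence in an automated format. IC50 given as geometric mean with limits and replicate number.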

Rattus norvegicus [7] = test: In vivo receptor occupancy was determined in rats administered intraperitoneally after 1 hr; format: functional; details: ip
[8] = Brain level after 1 hr following 3 mg/kg dose administered intraperitoneally; format: ADME, organism-based; parameters: dose 3 mg/kg, route intraperitoneal; details: rat, ip; outline: as §2
[9] = Bioavailability in rat; format: ADME, organism-based; details: in vivo; outline: as §1
[10] = molecular target: Metabotropic glutamate receptor 5 (Rattus norvegicus, UniProt P31424); test: Displacement of [3H]3-methoxy-5-(pyridin-2-ylethynyl)pyridine from glutamate 5 receptor of rat cortical membranes; format: cell membranes, Membrane
Outline: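 Native mGlu5 in rat cortical membranes; displacement of bound [3H]-3-methoxy-5-(pyridin-2-ylethynyl)pyridine by test compound. Ki given as geometric mean with lower and upper limits and number of replicates.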

[11] = Half life in rat; format: ADME; details: in vivo; outline: as §1
[12] = Plasma level after 1 hr following 10 mg/kg dose administered intraperitoneally; format: ADME, organism-based; parameters: dose 10 mg/kg, route intraperitoneal; details: rat, ip, read-out: Plasma Level
Outline: (§3)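 Rats given 10 mg/kg ip; plasma and brain concentrations measured at 1 h after dosing.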

[13] = Brain level after 1 hr following 10 mg/kg dose administered intraperitoneally; format: ADME, organism-based; parameters: dose 10 mg/kg, route intraperitoneal; details: rat, ip; outline: as §3
Rattus norvegicus [14] = test: In vivo receptor occupancy was determined in rats administered perorally after 30 min; format: functional; details: po, 0.5 h
Rattus norvegicus [15] = test: Blockage of fear-conditioning in rats determined in the fear-potentiated startle (FPS) model of anxiety administered perorally after 1 hr; format: functional; details: po
Outline: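 Fear-potentiated startle in Wistar rats (n = 8/group), acute oral dosing, tested 1 h after administration. Startle amplitude compared in dark versus light; ED50 for blocking fear expression.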

Metabotropic glutamate receptor 5 (Rattus norvegicus, UniProt P31424), sequence (P31424 whole entry): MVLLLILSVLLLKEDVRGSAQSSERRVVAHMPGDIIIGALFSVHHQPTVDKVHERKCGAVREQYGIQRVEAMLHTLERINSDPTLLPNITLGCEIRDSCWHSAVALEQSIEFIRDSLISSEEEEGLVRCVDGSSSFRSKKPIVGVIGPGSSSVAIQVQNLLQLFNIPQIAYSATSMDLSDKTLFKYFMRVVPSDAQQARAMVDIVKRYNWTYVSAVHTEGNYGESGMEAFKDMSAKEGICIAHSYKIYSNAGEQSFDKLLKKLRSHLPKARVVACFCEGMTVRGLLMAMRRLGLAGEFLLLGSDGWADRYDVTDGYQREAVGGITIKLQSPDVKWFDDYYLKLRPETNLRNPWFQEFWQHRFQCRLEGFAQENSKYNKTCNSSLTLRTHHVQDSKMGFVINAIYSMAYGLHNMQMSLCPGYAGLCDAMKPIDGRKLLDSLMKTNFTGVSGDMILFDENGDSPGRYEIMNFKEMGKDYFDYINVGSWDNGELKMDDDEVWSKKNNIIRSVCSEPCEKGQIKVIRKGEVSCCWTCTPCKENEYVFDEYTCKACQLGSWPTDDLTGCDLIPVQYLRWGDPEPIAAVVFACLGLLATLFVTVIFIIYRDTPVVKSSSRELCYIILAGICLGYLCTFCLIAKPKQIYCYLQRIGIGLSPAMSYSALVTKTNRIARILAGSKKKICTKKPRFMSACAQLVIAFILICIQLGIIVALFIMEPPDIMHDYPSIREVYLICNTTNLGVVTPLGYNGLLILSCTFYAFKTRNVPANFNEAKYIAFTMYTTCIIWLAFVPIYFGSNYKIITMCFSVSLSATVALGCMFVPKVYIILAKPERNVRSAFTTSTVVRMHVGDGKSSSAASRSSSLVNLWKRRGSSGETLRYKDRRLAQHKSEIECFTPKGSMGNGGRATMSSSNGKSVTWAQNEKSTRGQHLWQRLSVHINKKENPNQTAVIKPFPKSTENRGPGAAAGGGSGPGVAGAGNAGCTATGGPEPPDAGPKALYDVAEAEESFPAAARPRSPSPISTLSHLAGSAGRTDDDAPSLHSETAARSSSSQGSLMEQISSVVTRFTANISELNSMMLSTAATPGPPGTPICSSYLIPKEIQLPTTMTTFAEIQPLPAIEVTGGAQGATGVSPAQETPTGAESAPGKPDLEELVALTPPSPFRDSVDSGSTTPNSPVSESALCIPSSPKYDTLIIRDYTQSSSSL
Metabotropic glutamate receptor 5 (Homo sapiens, UniProt P41594), sequence (P41594 whole entry): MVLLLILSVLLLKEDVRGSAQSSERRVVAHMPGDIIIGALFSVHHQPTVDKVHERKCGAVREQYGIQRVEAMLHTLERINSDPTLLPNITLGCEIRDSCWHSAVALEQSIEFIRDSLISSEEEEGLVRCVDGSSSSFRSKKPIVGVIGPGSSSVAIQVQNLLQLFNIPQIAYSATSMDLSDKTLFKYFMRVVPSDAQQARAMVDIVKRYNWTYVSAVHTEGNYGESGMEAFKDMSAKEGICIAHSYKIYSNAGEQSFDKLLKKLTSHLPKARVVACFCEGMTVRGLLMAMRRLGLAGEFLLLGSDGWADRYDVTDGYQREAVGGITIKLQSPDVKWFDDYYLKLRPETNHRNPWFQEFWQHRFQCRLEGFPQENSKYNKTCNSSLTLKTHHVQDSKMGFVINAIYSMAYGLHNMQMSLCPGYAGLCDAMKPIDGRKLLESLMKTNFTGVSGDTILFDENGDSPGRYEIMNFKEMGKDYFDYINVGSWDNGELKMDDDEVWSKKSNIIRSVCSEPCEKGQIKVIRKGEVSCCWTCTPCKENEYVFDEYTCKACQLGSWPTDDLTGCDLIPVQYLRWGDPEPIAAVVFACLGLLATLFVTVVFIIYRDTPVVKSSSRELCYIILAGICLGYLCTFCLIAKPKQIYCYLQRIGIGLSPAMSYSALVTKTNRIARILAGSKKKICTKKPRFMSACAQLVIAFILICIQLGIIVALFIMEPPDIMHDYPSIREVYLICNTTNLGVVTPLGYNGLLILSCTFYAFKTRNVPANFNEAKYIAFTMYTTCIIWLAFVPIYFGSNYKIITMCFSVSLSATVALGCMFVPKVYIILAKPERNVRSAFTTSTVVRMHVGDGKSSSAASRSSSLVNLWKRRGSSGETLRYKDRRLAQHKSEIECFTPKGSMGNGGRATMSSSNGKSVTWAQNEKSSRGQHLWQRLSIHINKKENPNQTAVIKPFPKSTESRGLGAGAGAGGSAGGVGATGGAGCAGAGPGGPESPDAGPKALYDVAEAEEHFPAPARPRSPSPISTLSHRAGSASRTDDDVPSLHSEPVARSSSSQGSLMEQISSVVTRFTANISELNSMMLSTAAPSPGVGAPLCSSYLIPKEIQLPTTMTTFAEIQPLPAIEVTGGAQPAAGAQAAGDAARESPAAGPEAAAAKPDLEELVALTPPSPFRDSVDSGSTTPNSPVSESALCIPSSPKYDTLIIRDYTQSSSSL

Row | SMILES | Cmax [3] | clearance [5] | pIC50 [6] | pKi [10] | further results
1 | N#Cc1cccc(-c2ccn(-c3ccccn3)c2)c1 |  |  | 5.34 | < 6.22 | 
2 | N#Cc1cccc(-c2cn(-c3ccccn3)cn2)c1 |  |  | < 5.00 | < 6.22 | 
3 | N#Cc1cccc(-c2cnn(-c3ccccn3)c2)c1 |  |  | 6.05 | < 6.20 | 
4 | N#Cc1cccc(-n2ccc(-c3ccccn3)c2)c1 | 900 nM | 32.5 mL/min/kg | 6.72 | < 6.22 | half-life [11]: 1.7 h; Vd [1]: 3.6 L/kg; bioavailability [9]: 4%
5 | N#Cc1cccc(-c2ncn(-c3ccccn3)n2)c1 |  |  | 5.21 | < 6.22 | 
6 | N#Cc1cccc(-c2cn(-c3ccccn3)nn2)c1 |  |  | < 5.00 | < 6.20 | 
7 | N#Cc1cccc(-n2cnc(-c3ccccn3)c2)c1 |  |  | 5.94 | < 6.22 | 
8 | N#Cc1cccc(-n2cnc(-c3ccccn3)n2)c1 |  |  | 6.16 | < 6.22 | 
9 | N#Cc1cccc(-n2cc(-c3ccccn3)nn2)c1 |  |  | 6.01 | < 6.22 | 

Continued, in another order:

Row | Cmax [3] | clearance [5] | pIC50 [6] | pKi [10] | SMILES | further results
10 | 2500 nM | 16.9 mL/min/kg | 8.40 | 8.00 | N#Cc1cc(F)cc(-n2nnc(-c3ccccn3)n2)c1 | Vd [1]: 1.1 L/kg; ED50 (Rattus norvegicus [2]): 3.6 mg/kg; concentration at 1 h [4]: 2700 nM; ED50 (Rattus norvegicus [7]): 1.3 mg/kg; concentration at 1 h [8]: 2400 nM; bioavailability [9]: 26%
11 |  |  | 5.44 | < 6.22 | N#Cc1cccc(-c2ccn(-c3ccccn3)n2)c1 | 
12 |  |  | 6.57 | 6.35 | N#Cc1cccc(-c2nnn(-c3ccccn3)n2)c1 | 
13 | 5800 nM | 32.9 mL/min/kg | 7.15 | 6.72 | N#Cc1cccc(-n2nnc(-c3ccccn3)n2)c1 | concentration at 1 h [12]: 10500 nM; concentration at 1 h [13]: 15300 nM; ED50 (Rattus norvegicus [14]): 3 mg/kg; ED50 (Rattus norvegicus [15]): 5.4 mg/kg; ED50 (Rattus norvegicus [7]): 3 mg/kg
14 |  |  |  | 6.31 | N#Cc1cccc(-c2nc(-c3ccccn3)no2)c1 | 
15 | 2700 nM | 15.1 mL/min/kg | 6.68 | 6.70 | N#Cc1cccc(-c2cnn(-c3ccccn3)n2)c1 | half-life [11]: 1.7 h; Vd [1]: 1 L/kg; bioavailability [9]: 13%
16 |  |  | 6.36 | 6.28 | N#Cc1cccc(-n2ccc(-c3ccccn3)n2)c1 | 
17 | 600 nM | 15.7 mL/min/kg | 7.10 | 6.52 | N#Cc1cccc(-n2ncc(-c3ccccn3)n2)c1 | half-life [11]: 2.5 h; Vd [1]: 1.1 L/kg; bioavailability [9]: 3%
18 | 1200 nM | 9.7 mL/min/kg | 6.85 | 6.60 | N#Cc1cccc(-n2cc(-c3ccccn3)cn2)c1 | half-life [11]: 5.5 h; Vd [1]: 3.7 L/kg; bioavailability [9]: 3%
